# In ChEMBL document CHEMBL1122780, “Trequinsin, a potent new antihypertensive vasodilator in the series of 2-(arylimino)-3-alkyl-9,10-dimethoxy-3,4,6,7-tetrahydro-2H-py rim ido [6,1-a]isoquinolin-4-ones” (J Med Chem, 1984):
# Tests used:
# [1] = tested on: Rattus norvegicus; assay: Difference in systolic blood pressure of SH rats observed prior to the first application and 2 hr after the fifth application at the oral dose of 25 mg/kg was expressed as Delta BP; format: functional, Artery
# Outline: (§1)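 Male spontaneously hypertensive rats (Wistar–Okamoto, 250–300 g, 12–16 weeks), conscious. Dosed orally once daily for 5 days in 0.9% NaCl or 0.5% carboxymethylcellulose (10 mL/kg); vehicle control group. Rats warmed at 37–38 °C for 10 min, then systolic pressure taken by tail-cuff (piezoelectric pulse detection). ΔBP = pre-first-dose minus 2 h after fifth dose; mean ± SEM, six animals.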
# [2] = species on record: Rattus norvegicus; assay: Evaluated for antihypertensive activity in hypertensive(SH) rat
# [3] = species on record: Rattus norvegicus; assay: Delta BP refers to difference in systolic blood pressure of SH rats; format: functional, Artery; outline: as §1
# [4] = tested on: Felis catus; assay: Dose estimated to produce 25 mm Hg fall in mean systemic blood pressure of anesthetized cat at 10 min after administration; format: functional
# [5] = tested on: Felis catus; assay: Dose estimated to produce a fall in mean blood pressure of anesthetized cat at 10 min after administration; format: functional
# Outline: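 Cats (2.5–4.0 kg, either sex), ether induction, chloralose 70 mg/kg iv maintenance. Compound in distilled water or propylene glycol given via femoral vein at 0.01–10 mg/kg. Fall in mean arterial pressure read 10 min post-dose; ED25 (dose for 25 mmHg fall) calculated from log dose–response curve.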
# [6] = tested on: Oryctolagus cuniculus; assay: Duration for hypotensive action in rabbits after administering 25 ug/kg intravenously; format: functional
# Outline: (§2)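 Anesthetized rabbits. Dosing by femoral vein catheter at 10, 25 or 50 µg/kg. Records initial BP, maximal fall in mean arterial pressure, percent hypotension and duration of hypotension. Mean ± SEM, 6–7 experiments per dose.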
# [7] = tested on: Oryctolagus cuniculus; assay: Hypotensive activity of compound was evaluated by measuring initial blood pressure in rabbits after administering 25 ug/kg intravenously; format: functional; outline: as §2
# [8] = tested on: Oryctolagus cuniculus; assay: Hypotensive activity of compound was evaluated by measuring initial blood pressure in rabbits after administering 10 ug/kg intravenously; format: functional; outline: as §2
# [9] = tested on: Canis familiaris; assay: Duration for hypotensive action in dogs after administering 100 ug/kg intravenously; format: functional, Canis lupus familiaris
# Outline: (§3)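 Mongrel dogs (10–16 kg, either sex) anesthetized with pentobarbitone sodium 35 mg/kg iv. Dosing by femoral vein catheter at 25, 50 or 100 µg/kg. Records initial BP, maximal fall in mean arterial pressure, percent hypotension and duration. Mean ± SEM, 3–8 experiments per dose.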
# [10] = tested on: Canis familiaris; assay: Hypotensive activity of compound was evaluated by measuring initial blood pressure in dogs after administering 100 ug/kg intravenously; format: functional, Canis lupus familiaris; outline: as §3
# [11] = tested on: Canis familiaris; assay: Hypotensive activity of compound was evaluated by measuring fall in blood pressure in dogs after administering 50 ug/kg intravenously; format: functional, Canis lupus familiaris; outline: as §3
# [12] = tested on: Felis catus; assay: Duration for hypotensive action in cats after administering 10 ug/kg intravenously; format: functional
# Outline: (§4)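 Cats (2.5–4.0 kg, either sex) under ether, maintained on chloralose 70 mg/kg iv. Dosing by femoral vein catheter at 10, 25 or 50 µg/kg. Records initial BP, peak fall in mean arterial pressure, percent hypotension and response duration. Mean ± SEM, five experiments per dose.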
# [13] = tested on: Oryctolagus cuniculus; assay: Percent hypotension was determined in rabbits after administering 10 ug/kg intravenously; format: functional; outline: as §2
# [14] = tested on: Canis familiaris; assay: Percent hypotension was determined in dogs after administering 50 ug/kg intravenously; format: functional, Canis lupus familiaris; outline: as §3
# [15] = tested on: Canis familiaris; assay: Hypotensive activity of compound was evaluated by measuring initial blood pressure in dogs after administering 50 ug/kg intravenously; format: functional, Canis lupus familiaris; outline: as §3
# [16] = tested on: Felis catus; assay: Hypotensive activity of compound was evaluated by measuring initial blood pressure in cats after administering 50 ug/kg intravenously; format: functional; outline: as §4
# [17] = tested on: Canis familiaris; assay: Percent hypotension was determined in dogs after administering 25 ug/kg intravenously; format: functional, Canis lupus familiaris; outline: as §3
# [18] = tested on: Rattus norvegicus; assay: Difference in systolic blood pressure of SH rats observed prior to the first application and 2 hr after the fifth application at the oral dose of 5 mg/kg was expressed as Delta BP; format: functional, Artery; outline: as §1
# [19] = tested on: Oryctolagus cuniculus; assay: Duration for hypotensive action in rabbits after administering 50 ug/kg intravenously; format: functional; outline: as §2
# [20] = tested on: Canis familiaris; assay: Percent hypotension was determined in dogs after administering 100 ug/kg intravenously; format: functional, Canis lupus familiaris; outline: as §3
# [21] = tested on: Canis familiaris; assay: Duration for hypotensive action in dogs after administering 25 ug/kg intravenously; format: functional, Canis lupus familiaris; outline: as §3
# [22] = tested on: Felis catus; assay: Duration for hypotensive action in cats after administering 25 ug/kg intravenously; format: functional; outline: as §4
# [23] = tested on: Felis catus; assay: Percent hypotension was determined in cats after administering 10 ug/kg intravenously; format: functional; outline: as §4
# [24] = tested on: Oryctolagus cuniculus; assay: Hypotensive activity of compound was evaluated by measuring initial blood pressure in rabbits after administering 50 ug/kg intravenously; format: functional; outline: as §2
# [25] = tested on: Felis catus; assay: Blood pressure lowering activity in anesthetized cats after intravenous administration of […] of compound; format: functional
# [26] = tested on: Felis catus; assay: Percent hypotension was determined in cats after administering 25 ug/kg intravenously; format: functional; outline: as §4
# [27] = tested on: Canis familiaris; assay: Hypotensive activity of compound was evaluated by measuring initial blood pressure in dogs after administering 25 ug/kg intravenously; format: functional, Canis lupus familiaris; outline: as §3
# [28] = tested on: Felis catus; assay: Duration for hypotensive action in cats after administering 50 ug/kg intravenously; format: functional; outline: as §4
# [29] = tested on: Felis catus; assay: Hypotensive activity of compound was evaluated by measuring fall in blood pressure in cats after administering 25 ug/kg intravenously; format: functional; outline: as §4
# [30] = tested on: Felis catus; assay: Hypotensive activity of compound was evaluated by measuring fall in blood pressure in cats after administering 10 ug/kg intravenously; format: functional; outline: as §4
# [31] = tested on: Felis catus; assay: Hypotensive activity of compound was evaluated by measuring fall in blood pressure in cats after administering 50 ug/kg intravenously; format: functional; outline: as §4
# [32] = tested on: Felis catus; assay: Percent hypotension was determined in cats after administering 50 ug/kg intravenously; format: functional; outline: as §4
# [33] = tested on: Oryctolagus cuniculus; assay: Hypotensive activity of compound was evaluated by measuring fall in blood pressure in rabbits after administering 25 ug/kg intravenously; format: functional; outline: as §2
# [34] = tested on: Oryctolagus cuniculus; assay: Percent hypotension was determined in rabbits after administering 25 ug/kg intravenously; format: functional; outline: as §2
# [35] = Compound was tested for toxicity in mice after intraperitoneal administration; format: organism-based; conditions: mouse, in vivo, ip
# Outline: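 Mice (18–22 g), either sex. Compound dissolved in distilled water or suspended in 0.5% (carboxymethyl)cellulose and given ip at 10, 30, 100, 300 and 1000 mg/kg, 1 mL/100 g body weight. Animals observed for 48 h; approximate LD50 calculated by the Campbell and Richter method.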
# [36] = tested on: Felis catus; assay: Hypotensive activity of compound was evaluated by measuring initial blood pressure in cats after administering 25 ug/kg intravenously; format: functional; outline: as §4
# [37] = tested on: Oryctolagus cuniculus; assay: Hypotensive activity of compound was evaluated by measuring fall in blood pressure in rabbits after administering 50 ug/kg intravenously; format: functional; outline: as §2
# [38] = tested on: Canis familiaris; assay: Duration for hypotensive action in dogs after administering 50 ug/kg intravenously; format: functional, Canis lupus familiaris; outline: as §3
# [39] = tested on: Canis familiaris; assay: Hypotensive activity of compound was evaluated by measuring fall in blood pressure in dogs after administering 100 ug/kg intravenously; format: functional, Canis lupus familiaris; outline: as §3
# [40] = tested on: Oryctolagus cuniculus; assay: Percent hypotension was determined in rabbits after administering 50 ug/kg intravenously; format: functional; outline: as §2
# [41] = tested on: Oryctolagus cuniculus; assay: Duration for hypotensive action in rabbits after administering 10 ug/kg intravenously; format: functional; outline: as §2
# [42] = tested on: Oryctolagus cuniculus; assay: Hypotensive activity of compound was evaluated by measuring fall in blood pressure in rabbits after administering 10 ug/kg intravenously; format: functional; outline: as §2
# [43] = tested on: Felis catus; assay: Hypotensive activity of compound was evaluated by measuring initial blood pressure in cats after administering 10 ug/kg intravenously; format: functional; outline: as §4
# [44] = tested on: Canis familiaris; assay: Hypotensive activity of compound was evaluated by measuring fall in blood pressure in dogs after administering 25 ug/kg intravenously; format: functional, Canis lupus familiaris; outline: as §3
smiles,measurement,setting,value
COc1cc2c(cc1OC)-c1cc(N(C)c3c(F)cccc3F)nc(=O)n1CC2,Delta blood pressure,[1],0 mmHg
same,Antihypertensive activity,[2],10 mg/kg
same,Delta blood pressure,[3],0 mmHg
same,ED25,[4],6 mg/kg
same,ED25,[5],0.03 mg/kg
COc1cc2c(cc1OC)-c1c/c(=N\c3c(C)cc(C)cc3C)n(C)c(=O)n1CC2.Cl [TREQUINSIN HYDROCHLORIDE],Duration,[6],57.8 min
same,BP,[7],89.6 mmHg
same,BP,[8],93.8 mmHg
same,Duration,[9],140 min
same,BP,[10],168.3 mmHg
same,BP,[11],40.8 mmHg
same,Duration,[12],16 min
same,Hypotension,[13],18.6%
same,Hypotension,[14],25.4%
same,BP,[15],163.3 mmHg
same,BP,[16],125 mmHg
same,Hypotension,[17],22.9%
same,Delta blood pressure,[18],-41 mmHg
same,Duration,[19],70 min
same,Hypotension,[20],33.7%
same,Duration,[21],50 min
same,Duration,[22],45 min
same,Hypotension,[23],16.8%
same,BP,[24],84.2 mmHg
same,ED25,[25],0.025 mg/kg
same,Hypotension,[26],23.4%
same,BP,[27],168.8 mmHg
same,Duration,[28],82.5 min
same,BP,[29],25.8 mmHg
same,BP,[30],17 mmHg
same,BP,[31],34.2 mmHg
same,Hypotension,[32],28.6%
same,BP,[33],26.4 mmHg
same,Hypotension,[34],29.9%
same,LD50,[35],150 mg/kg
same,BP,[36],116 mmHg
same,BP,[37],24.2 mmHg
same,Duration,[38],98.3 min
same,ED25,[4],0.025 mg/kg
same,BP,[39],56.1 mmHg
same,Hypotension,[40],28.5%
same,Duration,[41],20.7 min
same,BP,[42],17.4 mmHg
same,BP,[43],110 mmHg
same,BP,[44],37.5 mmHg
